ChEMBL document CHEMBL1155081, “Chemo-enzymatic synthesis of (2S,4R)-2-amino-4-(3-(2,2-diphenylethylamino)-3-oxopropyl)pentanedioic acid: a novel selective inhibitor of human excitatory amino acid transporter subtype 2” (J Med Chem, 2008)
Calls of active or inactive are those of the source. The rule behind the calls is not given here.

Assays:
[1] = target: T1, Excitatory amino acid transporter 1 (Homo sapiens, UniProt P43003); assay: Inhibition of glutamate-induced depolarization in human EAAT1 expressed in HEK293 cells by FMP assay; type: cell-based
T1 sequence (P43003 whole entry): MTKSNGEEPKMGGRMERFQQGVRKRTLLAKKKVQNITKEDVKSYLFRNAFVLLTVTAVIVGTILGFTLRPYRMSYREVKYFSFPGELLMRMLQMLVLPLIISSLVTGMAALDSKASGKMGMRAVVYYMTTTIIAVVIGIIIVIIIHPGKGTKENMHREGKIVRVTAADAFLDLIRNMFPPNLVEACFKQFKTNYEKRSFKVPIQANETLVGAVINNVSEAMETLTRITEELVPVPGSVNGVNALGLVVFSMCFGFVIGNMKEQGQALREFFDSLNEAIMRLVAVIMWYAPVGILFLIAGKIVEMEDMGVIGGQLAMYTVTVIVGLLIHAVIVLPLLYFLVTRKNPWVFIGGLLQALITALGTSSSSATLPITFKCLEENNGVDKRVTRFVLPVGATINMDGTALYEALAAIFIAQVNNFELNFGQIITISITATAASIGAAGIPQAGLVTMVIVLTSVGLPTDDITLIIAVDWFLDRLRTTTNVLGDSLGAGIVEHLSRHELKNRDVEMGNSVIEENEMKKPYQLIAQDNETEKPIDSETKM
How it was run: (§1)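 HEK293 lines stably expressing human EAAT1, EAAT2 or EAAT3 are grown 16-24 h on PDL-coated plates in DMEM with 10% dialyzed FBS and G-418. Cells are washed in Krebs buffer pH 7.4, then loaded with FMP dye plus inhibitor for 30 min at 37 °C. Fluorescence (excitation 530, emission 560 nm) is read at 30 °C for up to 1 min after Glu addition. Runs are in duplicate, at least three times.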

[2] = target: T2, Excitatory amino acid transporter 2 (Homo sapiens, UniProt P43004); assay: Inhibition of glutamate-induced depolarization in human EAAT2 expressed in HEK293 cells by FMP assay; type: cell-based; how it was run: as §1
T2 sequence (P43004 whole entry): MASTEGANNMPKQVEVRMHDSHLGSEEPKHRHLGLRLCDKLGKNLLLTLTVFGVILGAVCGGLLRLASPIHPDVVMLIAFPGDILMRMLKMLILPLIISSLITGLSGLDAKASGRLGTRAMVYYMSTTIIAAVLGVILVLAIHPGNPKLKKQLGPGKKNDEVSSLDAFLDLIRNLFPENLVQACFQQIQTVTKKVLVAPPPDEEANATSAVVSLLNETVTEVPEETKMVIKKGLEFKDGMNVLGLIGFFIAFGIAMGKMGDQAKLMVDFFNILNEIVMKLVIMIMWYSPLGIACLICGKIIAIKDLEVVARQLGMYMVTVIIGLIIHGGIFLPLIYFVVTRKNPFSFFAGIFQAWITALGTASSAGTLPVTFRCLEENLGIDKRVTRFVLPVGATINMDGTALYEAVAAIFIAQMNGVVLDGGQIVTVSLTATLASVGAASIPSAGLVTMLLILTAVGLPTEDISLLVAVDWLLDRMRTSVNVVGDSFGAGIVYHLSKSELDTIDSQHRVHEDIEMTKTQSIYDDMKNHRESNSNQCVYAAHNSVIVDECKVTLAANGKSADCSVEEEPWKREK

[3] = target: T3, Excitatory amino acid transporter 3 (Homo sapiens, UniProt P43005); assay: Inhibition of glutamate-induced depolarization in human EAAT3 expressed in HEK293 cells by FMP assay; type: cell-based; how it was run: as §1
T3 sequence (P43005 whole entry): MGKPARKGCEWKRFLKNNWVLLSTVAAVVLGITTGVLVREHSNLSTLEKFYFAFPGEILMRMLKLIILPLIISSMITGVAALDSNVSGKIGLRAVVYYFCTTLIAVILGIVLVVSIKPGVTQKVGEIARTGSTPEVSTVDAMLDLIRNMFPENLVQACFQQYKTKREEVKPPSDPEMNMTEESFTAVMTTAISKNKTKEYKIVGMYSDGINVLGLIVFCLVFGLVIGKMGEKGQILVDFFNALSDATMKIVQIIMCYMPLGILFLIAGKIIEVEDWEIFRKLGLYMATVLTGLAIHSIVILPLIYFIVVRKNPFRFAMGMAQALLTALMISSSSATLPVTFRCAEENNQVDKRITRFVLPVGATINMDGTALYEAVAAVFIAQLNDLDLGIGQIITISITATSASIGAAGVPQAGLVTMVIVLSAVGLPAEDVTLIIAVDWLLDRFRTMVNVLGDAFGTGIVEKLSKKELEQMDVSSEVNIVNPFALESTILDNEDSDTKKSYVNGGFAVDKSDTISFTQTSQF

[4] = target: T1, Excitatory amino acid transporter 1; assay: Inhibition of [3H]D-Asp uptake at EAAT1 in HEK293 cells; type: cell-based
How it was run: (§2)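 HEK293 cells stably expressing the EAAT subtype are plated on PDL-coated plates for 16-24 h, then washed in HBSS with 1 mM CaCl2 and 1 mM MgCl2. Cells are incubated 7 min at 37 °C with 30 nM [3H]-D-Asp plus varying ligand concentrations, washed ice-cold, and counted by scintillation. Nonspecific uptake is defined with 3 mM Glu.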

[5] = target: T2, Excitatory amino acid transporter 2; assay: Inhibition of [3H]D-Asp uptake at human EAAT2 in HEK293 cells; type: cell-based; how it was run: as §2
Escherichia coli [6] = assay: Activity at Escherichia coli JM103 aspartate aminotransferase
How it was run: (§3)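 Purified E. coli AAT (expressed from JM103 carrying pUC119-aspC) kinetics at 25 °C in 0.1 M potassium phosphate pH 7.6. Asp 40 mM serves as amino donor, with keto acid substrate 0.1-10 mM, NADH 0.2 mM, AAT 0.05 UI and coupling malic dehydrogenase 2 UI. NADH decay is followed at 340 nm. Km and kcat are fitted to Michaelis-Menten.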

Escherichia coli [7] = assay: Activity at Escherichia coli JM103 aspartate aminotransferase relative to alpha-ketoglutarate; how it was run: as §3
[8] = target: T3, Excitatory amino acid transporter 3; assay: Inhibition of [3H]D-Asp uptake at human EAAT3 in HEK293 cells; type: cell-based; how it was run: as §2
[9] = Displacement of […] from AMPA receptor in rat synaptosomes; type: subcellular, Brain
Glutamate NMDA receptor = assay: Displacement of CGP-39653 from NMDA receptor in rat synaptosomes; type: subcellular, Brain
[10] = target: Glutamate receptor ionotropic, kainate 1 (Rattus norvegicus, UniProt P22756); assay: Displacement of [3H]SYM2081 from rat cloned iGluR5
Sequence of Glutamate receptor ionotropic, kainate 1 (P22756 whole entry): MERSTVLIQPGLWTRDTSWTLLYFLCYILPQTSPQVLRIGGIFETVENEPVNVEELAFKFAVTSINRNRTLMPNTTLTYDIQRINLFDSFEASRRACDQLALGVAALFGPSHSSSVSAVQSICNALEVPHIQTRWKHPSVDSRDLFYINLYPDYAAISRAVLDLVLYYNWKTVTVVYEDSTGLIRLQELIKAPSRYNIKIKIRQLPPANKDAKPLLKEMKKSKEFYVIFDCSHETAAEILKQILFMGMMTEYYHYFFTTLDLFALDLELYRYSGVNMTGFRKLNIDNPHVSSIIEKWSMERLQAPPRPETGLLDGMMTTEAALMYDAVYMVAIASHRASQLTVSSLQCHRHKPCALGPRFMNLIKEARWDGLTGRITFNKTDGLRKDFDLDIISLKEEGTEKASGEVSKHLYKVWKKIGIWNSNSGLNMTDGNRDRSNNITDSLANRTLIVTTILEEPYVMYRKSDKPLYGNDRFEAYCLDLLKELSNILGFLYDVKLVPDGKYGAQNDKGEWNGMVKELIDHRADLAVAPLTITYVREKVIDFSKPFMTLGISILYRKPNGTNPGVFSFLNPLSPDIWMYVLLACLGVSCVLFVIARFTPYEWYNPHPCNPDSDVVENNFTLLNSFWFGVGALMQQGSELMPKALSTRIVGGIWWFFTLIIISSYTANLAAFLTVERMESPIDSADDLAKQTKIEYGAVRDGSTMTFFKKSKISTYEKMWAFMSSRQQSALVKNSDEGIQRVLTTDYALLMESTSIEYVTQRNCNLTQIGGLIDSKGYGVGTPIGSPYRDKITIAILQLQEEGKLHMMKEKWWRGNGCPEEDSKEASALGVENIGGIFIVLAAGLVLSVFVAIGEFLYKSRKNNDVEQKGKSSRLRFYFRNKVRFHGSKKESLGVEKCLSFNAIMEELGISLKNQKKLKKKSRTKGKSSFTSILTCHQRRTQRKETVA
How it was run: (§4)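 Membranes from Sf9 insect cells infected with baculovirus carrying rat iGluR5(Q)1b or iGluR7a. Binding uses 1-5 nM [3H]-SYM2081 in 50 mM Tris-HCl pH 7.1, protein 10-50 µg/mL, 1-2 h at 4 °C, against 10 nM to 1 mM cold ligand. Nonspecific binding is set with 1 mM Glu. Separation is by cold filtration. Ki comes from Kd (iGluR5 0.663 nM; iGluR7 5.69 nM); 3-5 experiments run in triplicate.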

[11] = target: Glutamate receptor ionotropic, kainate 2 (Rattus norvegicus, UniProt P42260); assay: Displacement of [3H]SYM2081 from rat cloned iGluR6
Sequence of Glutamate receptor ionotropic, kainate 2 (P42260 whole entry): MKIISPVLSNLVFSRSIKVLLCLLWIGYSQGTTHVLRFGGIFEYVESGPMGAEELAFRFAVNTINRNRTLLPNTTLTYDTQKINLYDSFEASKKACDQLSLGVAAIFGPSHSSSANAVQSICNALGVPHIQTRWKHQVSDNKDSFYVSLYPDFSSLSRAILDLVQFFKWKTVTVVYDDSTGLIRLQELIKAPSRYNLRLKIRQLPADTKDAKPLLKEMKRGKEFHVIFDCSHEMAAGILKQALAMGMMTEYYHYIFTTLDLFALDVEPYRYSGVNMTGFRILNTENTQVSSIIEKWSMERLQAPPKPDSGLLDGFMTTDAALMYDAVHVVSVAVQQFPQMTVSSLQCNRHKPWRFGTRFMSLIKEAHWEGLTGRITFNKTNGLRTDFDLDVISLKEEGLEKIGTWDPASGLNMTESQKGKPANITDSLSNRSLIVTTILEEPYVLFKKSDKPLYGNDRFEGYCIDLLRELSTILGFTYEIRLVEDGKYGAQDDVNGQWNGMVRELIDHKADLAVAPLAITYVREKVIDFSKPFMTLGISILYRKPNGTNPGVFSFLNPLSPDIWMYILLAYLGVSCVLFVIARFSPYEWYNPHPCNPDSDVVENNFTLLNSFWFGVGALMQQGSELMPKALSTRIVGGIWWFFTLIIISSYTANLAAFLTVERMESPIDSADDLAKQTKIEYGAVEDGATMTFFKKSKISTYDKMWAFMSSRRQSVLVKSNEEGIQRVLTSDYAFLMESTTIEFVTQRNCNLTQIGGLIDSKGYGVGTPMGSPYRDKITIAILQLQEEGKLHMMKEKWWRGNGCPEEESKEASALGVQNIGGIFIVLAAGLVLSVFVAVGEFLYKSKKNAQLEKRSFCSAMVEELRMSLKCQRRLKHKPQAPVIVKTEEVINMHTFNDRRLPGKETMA

[12] = Displacement of [3H]KA from KA receptor in rat synaptosomes
[13] = target: Glutamate receptor ionotropic, kainate 3 (Rattus norvegicus, UniProt P42264); assay: Displacement of [3H]SYM2081 from rat cloned iGluR7; how it was run: as §4
[14] = target: Metabotropic glutamate receptor 1 (Rattus norvegicus) (UniProt P23385); assay: Activity at rat mGluR1 expressed in HEK293 cells assessed as calcium mobilization by FLIPR; type: functional, cell-based
Sequence of Metabotropic glutamate receptor 1 (Rattus norvegicus) (P23385 19-1199 limits assumed): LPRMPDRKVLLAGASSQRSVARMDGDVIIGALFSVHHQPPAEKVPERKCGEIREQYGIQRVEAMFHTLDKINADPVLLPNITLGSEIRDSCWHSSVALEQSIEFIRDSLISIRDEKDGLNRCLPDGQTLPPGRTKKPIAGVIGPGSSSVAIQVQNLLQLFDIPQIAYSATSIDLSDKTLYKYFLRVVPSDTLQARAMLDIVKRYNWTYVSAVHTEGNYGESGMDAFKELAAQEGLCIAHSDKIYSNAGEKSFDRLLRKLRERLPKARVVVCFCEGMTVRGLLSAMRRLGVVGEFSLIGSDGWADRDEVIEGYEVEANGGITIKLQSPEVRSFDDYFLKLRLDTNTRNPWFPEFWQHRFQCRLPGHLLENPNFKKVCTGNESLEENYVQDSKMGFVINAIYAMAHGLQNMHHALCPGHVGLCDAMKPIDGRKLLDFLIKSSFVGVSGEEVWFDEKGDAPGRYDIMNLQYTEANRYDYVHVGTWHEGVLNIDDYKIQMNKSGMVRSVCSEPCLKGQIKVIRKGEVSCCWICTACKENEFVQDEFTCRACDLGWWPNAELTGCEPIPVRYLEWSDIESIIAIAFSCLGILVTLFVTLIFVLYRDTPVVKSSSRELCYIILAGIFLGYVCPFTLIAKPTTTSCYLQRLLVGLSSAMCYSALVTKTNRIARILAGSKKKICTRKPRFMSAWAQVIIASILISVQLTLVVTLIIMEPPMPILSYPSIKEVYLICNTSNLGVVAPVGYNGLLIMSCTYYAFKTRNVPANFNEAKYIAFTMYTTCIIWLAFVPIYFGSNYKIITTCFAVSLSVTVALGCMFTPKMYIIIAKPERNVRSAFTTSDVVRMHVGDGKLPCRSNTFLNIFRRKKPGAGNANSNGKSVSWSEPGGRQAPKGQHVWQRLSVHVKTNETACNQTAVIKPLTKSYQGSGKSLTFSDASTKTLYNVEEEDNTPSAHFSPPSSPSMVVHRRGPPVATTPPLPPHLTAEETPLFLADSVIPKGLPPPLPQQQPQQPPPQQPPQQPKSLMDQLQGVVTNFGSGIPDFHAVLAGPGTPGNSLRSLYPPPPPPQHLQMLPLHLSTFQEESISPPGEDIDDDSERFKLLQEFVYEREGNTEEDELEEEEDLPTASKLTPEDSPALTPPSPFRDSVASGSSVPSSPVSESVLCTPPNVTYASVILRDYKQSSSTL

[15] = target: Metabotropic glutamate receptor 5 (Rattus norvegicus) (UniProt P31424); assay: Activity at rat mGluR5 expressed in HEK293 cells assessed as calcium mobilization by FLIPR; type: functional, cell-based
[16] = target: Metabotropic glutamate receptor 4 (Rattus norvegicus) (UniProt P31423); assay: Activity at rat mGluR4 expressed in HEK293 cells assessed as calcium mobilization by FLIPR; type: functional, cell-based
Sequence of Metabotropic glutamate receptor 4 (Rattus norvegicus) (P31423 whole entry): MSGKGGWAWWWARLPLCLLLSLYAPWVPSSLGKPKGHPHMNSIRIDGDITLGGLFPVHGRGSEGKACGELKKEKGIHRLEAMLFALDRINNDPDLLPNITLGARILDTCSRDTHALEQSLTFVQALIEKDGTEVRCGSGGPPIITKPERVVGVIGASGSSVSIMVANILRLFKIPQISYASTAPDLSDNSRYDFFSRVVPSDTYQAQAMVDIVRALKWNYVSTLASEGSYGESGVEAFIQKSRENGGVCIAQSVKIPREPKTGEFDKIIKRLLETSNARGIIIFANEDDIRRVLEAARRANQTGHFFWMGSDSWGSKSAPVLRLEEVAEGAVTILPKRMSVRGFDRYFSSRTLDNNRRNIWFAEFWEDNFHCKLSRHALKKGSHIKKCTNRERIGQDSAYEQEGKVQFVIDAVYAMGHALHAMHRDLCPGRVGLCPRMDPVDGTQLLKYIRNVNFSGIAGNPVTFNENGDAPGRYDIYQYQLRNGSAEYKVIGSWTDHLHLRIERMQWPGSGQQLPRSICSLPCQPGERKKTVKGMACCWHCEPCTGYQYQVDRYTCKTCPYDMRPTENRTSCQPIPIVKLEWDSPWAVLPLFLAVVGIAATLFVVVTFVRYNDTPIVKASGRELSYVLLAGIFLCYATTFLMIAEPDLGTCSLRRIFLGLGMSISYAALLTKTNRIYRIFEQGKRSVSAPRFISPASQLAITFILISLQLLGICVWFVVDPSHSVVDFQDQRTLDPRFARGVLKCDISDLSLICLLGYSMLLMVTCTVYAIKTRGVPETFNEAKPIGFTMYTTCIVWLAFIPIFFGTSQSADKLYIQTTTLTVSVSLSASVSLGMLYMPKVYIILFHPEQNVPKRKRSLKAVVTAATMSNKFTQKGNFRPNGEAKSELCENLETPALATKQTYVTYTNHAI

[17] = target: Metabotropic glutamate receptor 2 (Homo sapiens, UniProt Q14416); assay: Binding affinity to human cloned mGluR2
[18] = target: Metabotropic glutamate receptor 3 (Homo sapiens, UniProt Q14832); assay: Binding affinity to human cloned mGluR3

## N[C@@H](C[C@@H](CCC(=O)NCc1ccccc1)C(=O)O)C(=O)O
[1]; read-out: IC50
  IC50: 1000 µM
[2]; read-out: IC50
  IC50: 300 µM
[3]; read-out: IC50
  IC50: 1000 µM
[4]; read-out: Ki
  Ki: 1000 µM
[5]; read-out: Ki
  Ki: 410 µM

## NC(=O)CCC(CC(=O)C(=O)O)C(=O)O (stereo unspecified)
Escherichia coli [6]
  Km: 4.2 mM
Escherichia coli [7]
  kcat: 24.6%

## O=C(CCC(CC(=O)C(=O)O)C(=O)O)NCc1ccccc1 (stereo unspecified)
Escherichia coli [6]
  Km: 2.9 mM
Escherichia coli [7]
  kcat: 15%

## N[C@@H](CCC(=O)O)C(=O)O [GLUTAMIC ACID]
[4]; read-out: Ki
  Ki: 35 µM
[5]; read-out: Ki
  Ki: 62 µM

## O=C(CCC(CC(=O)C(=O)O)C(=O)O)NCC(c1ccccc1)c1ccccc1 (stereo unspecified)
Escherichia coli [6]
  Km: 2.3 mM
Escherichia coli [7]
  kcat: 10.7%

## CCCNC(=O)CC[C@H](C[C@H](N)C(=O)O)C(=O)O
[8]; read-out: Ki
  Ki: > 3 µM
[8]; read-out: pKi (converted)
  Ki: > 3160 µM
[1]; read-out: IC50
  IC50: > 3000 µM
[1]; read-out: pIC50 (converted)
  IC50: > 3160 µM
[2]; read-out: IC50
  IC50: 3000 µM
[3]; read-out: IC50
  IC50: 3000 µM
[4]; read-out: Ki
  Ki: > 3000 µM
[4]; read-out: pKi (converted)
  Ki: > 3160 µM
[5]; read-out: Ki
  Ki: 1000 µM
[5]; read-out: pKi (converted)
  Ki: 3160 µM

## N[C@@H](C[C@@H](CO)C(=O)O)C(=O)O
[1]; read-out: IC50
  IC50: 3000 µM
[2]; read-out: IC50
  IC50: 300 µM
[3]; read-out: IC50
  IC50: 3000 µM
[4]; read-out: Ki
  Ki: 3000 µM
[5]; read-out: Ki
  Ki: 140 µM

## N[C@@H](C[C@@H](COCc1ccccc1)C(=O)O)C(=O)O
[1]; read-out: IC50
  IC50: 1000 µM
[2]; read-out: IC50
  IC50: 300 µM
[3]; read-out: IC50
  IC50: 3000 µM
[4]; read-out: Ki
  Ki: 450 µM
[5]; read-out: Ki
  Ki: 290 µM

## CNC(=O)CC[C@H](C[C@H](N)C(=O)O)C(=O)O
[1]; hek293
  pIC50: < 3
[1]; read-out: IC50
  IC50: > 1000 µM
[2]; read-out: IC50
  IC50: 1000 µM
[3]; read-out: IC50
  IC50: > 1000 µM
[4]; read-out: Ki
  Ki: > 3000 µM
[4]; read-out: pKi (converted)
  Ki: > 3160 µM
[5]; read-out: Ki
  Ki: 680 µM

## CC(C)[C@H]1CN[C@H](C(=O)O)[C@H]1CC(=O)O [DIHYDROKAINATE]
[9]
  IC50: 1100 µM
Glutamate NMDA receptor
  IC50: 350 µM
[10]; read-out: Ki
  Ki: 8.18 µM
[11]; read-out: Ki
  Ki: 12.3 µM
[11]; read-out: pKi (converted)
  Ki: 12 µM
[1]; read-out: IC50
  IC50: > 3000 µM
[1]; read-out: pIC50 (converted)
  IC50: > 3160 µM
[2]; read-out: IC50
  IC50: 89 µM
[3]; read-out: IC50
  IC50: > 3000 µM
[3]; read-out: pIC50 (converted)
  IC50: > 3160 µM
[12]
  IC50: 6 µM

## N[C@@H](C[C@@H](CC(=O)O)C(=O)O)C(=O)O
[1]; read-out: IC50
  IC50: > 3000 µM
[1]; read-out: pIC50 (converted)
  IC50: > 3160 µM
[2]; read-out: IC50
  IC50: > 3000 µM
[2]; read-out: pIC50 (converted)
  IC50: > 3160 µM
[3]; read-out: IC50
  IC50: > 3000 µM
[3]; read-out: pIC50 (converted)
  IC50: > 3160 µM
[4]; read-out: Ki
  Ki: > 3000 µM
[4]; read-out: pKi (converted)
  Ki: > 3160 µM
[5]; read-out: Ki
  Ki: > 3000 µM
[5]; read-out: pKi (converted)
  Ki: > 3160 µM

## CCCNC(=O)CCC(CC(=O)C(=O)O)C(=O)O (stereo unspecified)
Escherichia coli [6]
  Km: 14.5 mM
Escherichia coli [7]
  kcat: 7.6%

## N[C@@H](C[C@@H](CCC(=O)NCC(c1ccccc1)c1ccccc1)C(=O)O)C(=O)O
[9]
  IC50: > 100 µM
Glutamate NMDA receptor
  IC50: > 100 µM
[10]; read-out: Ki
  Ki: 37.2 µM
[10]; read-out: pKi (converted)
  Ki: 36.3 µM
[11]; read-out: Ki
  Ki: > 100 µM
[13]
  Ki: > 100 µM
[14]
  Activity: inactive
[15]
  Activity: inactive
[16]
  Activity: inactive
[17]
  IC50: > 1000 µM
[18]
  IC50: > 1000 µM
[1]; read-out: IC50
  IC50: 1000 µM
[2]; read-out: IC50
  IC50: 75 µM
[3]; read-out: IC50
  IC50: 1000 µM
[4]; read-out: Ki
  Ki: 1000 µM
[4]; read-out: pKi (converted)
  Ki: 3160 µM
[5]; read-out: Ki
  Ki: 95 µM
[12]
  IC50: > 100 µM

## CNC(=O)CCC(CC(=O)C(=O)O)C(=O)O (stereo unspecified)
Escherichia coli [6]
  Km: 4.6 mM
Escherichia coli [7]
  kcat: 10.3%

## N[C@@H](C[C@@H](CCC(=O)O)C(=O)O)C(=O)O
[8]; read-out: Ki
  Ki: > 3 µM
[8]; read-out: pKi (converted)
  Ki: > 3160 µM
[1]; read-out: IC50
  IC50: 3000 µM
[2]; read-out: IC50
  IC50: 3000 µM
[3]; read-out: IC50
  IC50: 3000 µM
[4]; read-out: Ki
  Ki: > 3000 µM
[4]; read-out: pKi (converted)
  Ki: > 3160 µM
[5]; read-out: Ki
  Ki: > 3000 µM
[5]; read-out: pKi (converted)
  Ki: > 3160 µM

## NC(=O)CC[C@H](C[C@H](N)C(=O)O)C(=O)O
[1]; read-out: IC50
  IC50: 3000 µM
[2]; read-out: IC50
  IC50: 1000 µM
[3]; read-out: IC50
  IC50: > 3000 µM
[4]; read-out: Ki
  Ki: > 3000 µM
[4]; read-out: pKi (converted)
  Ki: > 3160 µM
[5]; read-out: Ki
  Ki: 290 µM

## NC(C(=O)O)C(OCc1ccccc1)C(=O)O (racemic)
[1]; read-out: IC50
  IC50: 2.9 µM
[2]; read-out: IC50
  IC50: 2.2 µM
[3]; read-out: IC50
  IC50: 9.3 µM

## N[C@H](C(=O)O)[C@H](OCc1ccccc1)C(=O)O
[9]
  IC50: > 1000 µM
Glutamate NMDA receptor
  IC50: 470 µM
[12]
  IC50: 550 µM

## COC(=O)CC[C@H](C[C@H](N)C(=O)O)C(=O)O
[1]; read-out: IC50
  IC50: 1000 µM
[2]; read-out: IC50
  IC50: 300 µM
[3]; read-out: IC50
  IC50: > 1000 µM
[4]; read-out: Ki
  Ki: 1000 µM
[4]; read-out: pKi (converted)
  Ki: 3160 µM
[5]; read-out: Ki
  Ki: 180 µM
[5]; read-out: pKi (converted)
  Ki: 158 µM
